Legend:
Rattus norvegicus [1] = test: Inhibition of increase in serum glucose level in sucrose-loaded Wistar rat at 500 mg/kg, po after 0.5 hrs; format: functional
Summary of the method: (§1)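 Male Wistar rats (about 130-150 g) fasted 20-24 h, water allowed. Test sample suspended in 5% acacia solution, given orally at 10 mL/kg; controls get vehicle. Thirty minutes later, 20% (w/v) sucrose at 5 mL/kg po (water for the normal group). Serum taken 0.5, 1 and 2 h after loading; glucose measured by glucose-oxidase method. Means ± SEM; one-way ANOVA with Dunnett's test.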

Rattus norvegicus [2] = test: Inhibition of increase in serum glucose level in sucrose-loaded Wistar rat at 500 mg/kg, po after 2 hrs; format: functional; summary of the method: as §1
Rattus norvegicus [3] = test: Inhibition of increase in serum glucose level in sucrose-loaded Wistar rat at 125 mg/kg, po after 0.5 hrs; format: functional; summary of the method: as §1
Rattus norvegicus [4] = test: Inhibition of increase in serum glucose level in sucrose-loaded Wistar rat at 125 mg/kg, po after 1 hr; format: functional; summary of the method: as §1
Rattus norvegicus [5] = test: Inhibition of increase in serum glucose level in sucrose-loaded Wistar rat at 125 mg/kg, po after 2 hrs; format: functional; summary of the method: as §1
Rattus norvegicus [6] = test: Inhibition of increase in serum glucose level in sucrose-loaded Wistar rat at 500 mg/kg, po after 1 hr; format: functional; summary of the method: as §1
Rattus norvegicus [7] = test: Inhibition of increase in serum glucose level in sucrose-loaded Wistar rat at 25 mg/kg, po after 1 hr; format: functional; summary of the method: as §1
Rattus norvegicus [8] = test: Inhibition of increase in serum glucose level in sucrose-loaded Wistar rat at 25 mg/kg, po after 2 hrs; format: functional; summary of the method: as §1
Rattus norvegicus [9] = test: Inhibition of increase in serum glucose level in sucrose-loaded Wistar rat at 50 mg/kg, po after 0.5 hrs; format: functional; summary of the method: as §1
Rattus norvegicus [10] = test: Inhibition of increase in serum glucose level in sucrose-loaded Wistar rat at 100 mg/kg, po after 0.5 hrs; format: functional; summary of the method: as §1
Mus musculus [11] = test: Suppression of gastric emptying in CMC-Na-loaded mouse at 50 mg/kg, po after 30 mins; format: functional, Stomach
Summary of the method: (§2)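 Male ddY mice (about 30-32 g) fasted 20-24 h, dosed orally in 5% acacia (10 mL/kg) 30 min before an intragastric meal of 1.5% CMC-Na with 0.05% phenol red (0.5 mL/mouse). Killed 30 min later; stomach homogenized in 0.1 M NaOH, TCA-deproteinized, alkalinized, read at 560 nm. Emptying % calculated against mice killed immediately after the meal. Means ± SEM, Dunnett's test.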

Mus musculus [12] = test: Suppression of gastric emptying in CMC-Na-loaded mouse at 25 mg/kg, po after 30 mins; format: functional, Stomach; summary of the method: as §2
Rattus norvegicus [13] = test: Inhibition of increase in serum glucose level in sucrose-loaded Wistar rat at 50 mg/kg, po after 1 hr; format: functional; summary of the method: as §1
Rattus norvegicus [14] = test: Inhibition of increase in serum glucose level in sucrose-loaded Wistar rat at 50 mg/kg, po after 2 hrs; format: functional; summary of the method: as §1
Rattus norvegicus [15] = test: Inhibition of increase in serum glucose level in sucrose-loaded Wistar rat at 25 mg/kg, po after 0.5 hrs; format: functional; summary of the method: as §1
Rattus norvegicus [16] = test: Inhibition of increase in serum glucose level in sucrose-loaded Wistar rat at 100 mg/kg, po after 2 hrs; format: functional; summary of the method: as §1
Rattus norvegicus [17] = test: Inhibition of increase in serum glucose level in sucrose-loaded Wistar rat at 100 mg/kg, po after 1 hr; format: functional; summary of the method: as §1
Rattus norvegicus [18] = test: Inhibition of increase in serum glucose level in sucrose-loaded Wistar rat at 12.5 mg/kg, po after 1hr; format: functional; summary of the method: as §1
Rattus norvegicus [19] = test: Inhibition of increase in serum glucose level in sucrose-loaded Wistar rat at 12.5 mg/kg, po after 0.5 hrs; format: functional; summary of the method: as §1
Rattus norvegicus [20] = test: Inhibition of increase in serum glucose level in sucrose-loaded Wistar rat at 12.5 mg/kg, po after 2 hrs; format: functional; summary of the method: as §1

SMILES | Activity (Rattus norvegicus [1]) [mg/dL] | Activity (Rattus norvegicus [2]) [mg/dL] | Activity (Rattus norvegicus [3]) [mg/dL] | Activity (Rattus norvegicus [4]) [mg/dL] | Activity (Rattus norvegicus [5]) [mg/dL] | Activity (Rattus norvegicus [6]) [mg/dL] | Activity (Rattus norvegicus [7]) [mg/dL] | Activity (Rattus norvegicus [8]) [mg/dL] | Activity (Rattus norvegicus [9]) [mg/dL] | Activity (Rattus norvegicus [10]) [mg/dL] | Activity (Mus musculus [11]) [%] | Activity (Mus musculus [12]) [%] | Activity (Rattus norvegicus [13]) [mg/dL] | Activity (Rattus norvegicus [14]) [mg/dL] | Activity (Rattus norvegicus [15]) [mg/dL] | Activity (Rattus norvegicus [16]) [mg/dL] | Activity (Rattus norvegicus [17]) [mg/dL] | Activity (Rattus norvegicus [18]) [mg/dL] | Activity (Rattus norvegicus [19]) [mg/dL] | Activity (Rattus norvegicus [20]) [mg/dL]
CN(C)C(=N)NC(=N)N [METFORMIN] | 113.1 | 119.8 | 134.8 | 136 | 115.5 | 105.6 | – | – | – | – | – | – | – | – | – | – | – | – | – | –
C[C@@H]1CC[C@@]2(NC1)O[C@H]1C[C@H]3[C@@H]4CC=C5C[C@@H](O[C@@H]6O[C@H](CO)[C@@H](O[C@@H]7O[C@@H](C)[C@H](O)[C@@H](O)[C@H]7O)[C@H](O)[C@H]6O[C@@H]6O[C@@H](C)[C@H](O)[C@@H](O)[C@H]6O)CC[C@]5(C)[C@H]4CC[C@]3(C)[C@H]1[C@@H]2C [SOLAMARGINE] | – | – | – | – | – | – | 139.9 | 133.7 | 124.3 | 118.5 | 58.4 | 73.7 | 117.1 | 118.7 | 141.7 | 122.3 | 116.6 | – | – | –
C[C@@H]1CC[C@@]2(NC1)O[C@H]1C[C@H]3[C@@H]4CC=C5C[C@@H](O[C@@H]6O[C@H](CO)[C@H](O)[C@H](O[C@@H]7O[C@H](CO)[C@@H](O)[C@H](O)[C@H]7O)[C@H]6O[C@@H]6O[C@@H](C)[C@H](O)[C@@H](O)[C@H]6O)CC[C@]5(C)[C@H]4CC[C@]3(C)[C@H]1[C@@H]2C [SOLASONINE] | – | – | – | – | – | – | 157.6 | 129.5 | 132.7 | 124.7 | 74.8 | 75.4 | 136.7 | 135.4 | 158.8 | 121.9 | 122.4 | – | – | –
CCCCNC(=O)NS(=O)(=O)c1ccc(C)cc1 [TOLBUTAMIDE] | – | – | – | – | – | – | 106.3 | 99.5 | – | – | – | – | – | – | 138.1 | – | – | 130.5 | 152.6 | 114.9
